We go through 4 molecules from ChEMBL document CHEMBL1155442, “Click chemistry approach to new N-substituted aminocyclitols as potential pharmacological chaperones for Gaucher disease” (J Med Chem, 2010).

Activity calls are given as the source filed them. The calls are words filed in the database; no cut-off is given here.

The target in data set [1] is T1, Lysosomal acid glucosylceramidase (Homo sapiens) (UniProt P04062).
T1 sequence (whole entry): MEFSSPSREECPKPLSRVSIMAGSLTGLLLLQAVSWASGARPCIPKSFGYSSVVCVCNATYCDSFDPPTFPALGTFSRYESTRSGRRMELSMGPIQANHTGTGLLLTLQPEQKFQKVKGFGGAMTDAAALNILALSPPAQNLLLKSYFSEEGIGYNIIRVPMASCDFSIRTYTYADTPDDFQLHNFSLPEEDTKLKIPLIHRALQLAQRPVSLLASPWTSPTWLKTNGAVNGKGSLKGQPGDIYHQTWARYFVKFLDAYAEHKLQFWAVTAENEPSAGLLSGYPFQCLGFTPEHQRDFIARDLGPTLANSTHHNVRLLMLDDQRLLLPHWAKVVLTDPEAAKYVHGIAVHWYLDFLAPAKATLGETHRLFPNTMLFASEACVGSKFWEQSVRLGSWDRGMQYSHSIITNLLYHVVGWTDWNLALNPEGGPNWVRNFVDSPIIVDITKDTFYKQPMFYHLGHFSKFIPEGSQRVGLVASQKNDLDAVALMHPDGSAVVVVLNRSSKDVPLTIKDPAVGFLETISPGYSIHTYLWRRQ
The data set can be described thus: Binding affinity to recombinant beta-glucocerebrosidase assessed as enzymatic activity at 50 uM after 60 mins by thermal stabilization assay relative to control.

In data set [2] the target is T1, Lysosomal acid glucosylceramidase (Homo sapiens). In words: Binding affinity to recombinant beta-glucocerebrosidase assessed as enzymatic activity at 150 uM after 60 mins by thermal stabilization assay relative to control.
Data set [3] has the same target. The data set can be described thus: Binding affinity to recombinant beta-glucocerebrosidase assessed as enzymatic activity at 150 uM after 40 mins by thermal stabilization assay relative to control.
Data set [4] addresses T2, Lysosomal acid glucosylceramidase (Homo sapiens, UniProt P04062).
T2 sequence (P04062 whole entry): T1 sequence (whole entry)
In words: Inhibition of recombinant beta-glucocerebrosidase at pH 5.2 after 10 mins by fluorimetry.

Data set [5] can be described thus: Selectivity index, ratio of CC50 for human fibroblast to Ki for beta-glucocerebrosidase.
A further data set concerns Prunus dulcis. In words: Inhibition of sweet almond beta-glucosidase at 0.1 mM.
In data set [6] the target is T2, Lysosomal acid glucosylceramidase. In words: Competitive inhibition of beta-glucocerebrosidase at pH 5.2 by Lineweaver-Burke plot analysis.
Data set [7] has the same target. In words: Inhibition of recombinant beta-glucocerebrosidase after 10 mins by fluorimetry. Summed up:
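Imiglucerase (0.1 mg/mL stock) in McIlvaine buffer, pH 5.2 or 7.4, with 0.2% sodium taurocholate and 0.1% Triton X-100. Preincubated 30 min at 37 °C with or without inhibitor. Then 4 mM 4-methylumbelliferyl-β-D-glucopyranoside added for 10 min at 37 °C. Stopped with glycine/NaOH pH 10.6; 4-MU read at ex 355/em 460 nm. IC50 from % activity vs log[I], at least five concentrations.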

For data set [8], the target named is T3, Beta-galactosidase (Bos taurus) (UniProt Q58D55).
T3 sequence (whole entry): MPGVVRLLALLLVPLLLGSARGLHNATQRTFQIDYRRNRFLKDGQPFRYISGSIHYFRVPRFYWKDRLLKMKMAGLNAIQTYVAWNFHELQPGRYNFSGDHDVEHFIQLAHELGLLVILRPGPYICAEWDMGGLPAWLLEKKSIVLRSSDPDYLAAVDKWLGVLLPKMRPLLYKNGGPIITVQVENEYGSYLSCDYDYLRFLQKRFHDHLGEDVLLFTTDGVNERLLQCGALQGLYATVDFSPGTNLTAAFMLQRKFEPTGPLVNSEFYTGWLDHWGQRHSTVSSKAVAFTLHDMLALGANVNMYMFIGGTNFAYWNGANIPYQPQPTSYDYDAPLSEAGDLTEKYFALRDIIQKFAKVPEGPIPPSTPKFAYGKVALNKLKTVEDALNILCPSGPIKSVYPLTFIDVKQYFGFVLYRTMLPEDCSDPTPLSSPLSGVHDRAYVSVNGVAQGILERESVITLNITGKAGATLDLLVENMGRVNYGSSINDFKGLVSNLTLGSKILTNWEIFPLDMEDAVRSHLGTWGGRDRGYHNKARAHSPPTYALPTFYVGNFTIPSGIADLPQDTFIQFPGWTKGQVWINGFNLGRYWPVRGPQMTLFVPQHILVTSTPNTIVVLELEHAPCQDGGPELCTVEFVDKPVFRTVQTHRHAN
The data set can be described thus: Inhibition of bovine liver beta-galactosidase at 0.1 mM.

The test system of data set [9] is Oryza sativa. In words: Inhibition of rice alpha-galactosidase at 0.1 mM.
Data set [10] deals with T1, Lysosomal acid glucosylceramidase (Homo sapiens). In words: Binding affinity to recombinant beta-glucocerebrosidase assessed as enzymatic activity at 100 uM after 40 mins by thermal stabilization assay relative to control.
Data set [11] is described as follows: Cytotoxicity against human fibroblast after 24 hrs by MTT assay. It counts as cell-based. The following applies: human fibroblasts. For orientation: Tetrazolium dyes change colour on reduction, which living cells bring about.
The test system of the next data set is Saccharomyces cerevisiae. In words: Inhibition of yeast alpha-glucosidase at 0.1 mM.
Data set [12] addresses T2, Lysosomal acid glucosylceramidase. In words: Inhibition of recombinant beta-glucocerebrosidase at pH 7.4 after 10 mins by fluorimetry.
Data set [13] concerns the target T1, Lysosomal acid glucosylceramidase (Homo sapiens). In words: Binding affinity to recombinant beta-glucocerebrosidase assessed as enzymatic activity at 50 uM after 40 mins by thermal stabilization assay relative to control.
Data set [14] has the same target. The data set can be described thus: Binding affinity to recombinant beta-glucocerebrosidase assessed as enzymatic activity at 150 uM after 20 mins by thermal stabilization assay relative to control.
Data set [15] has as its system Oryza sativa. The data set can be described thus: Inhibition of rice alpha-glucosidase at 0.1 mM.
In data set [16] the target is T1, Lysosomal acid glucosylceramidase (Homo sapiens). In words: Binding affinity to recombinant beta-glucocerebrosidase assessed as enzymatic activity at 100 uM after 60 mins by thermal stabilization assay relative to control.
The target is the same in data set [17]. In words: Binding affinity to recombinant beta-glucocerebrosidase assessed as enzymatic activity at 100 uM after 20 mins by thermal stabilization assay relative to control.
For data set [18] the target is unchanged. The data set can be described thus: Inhibition of beta-glucocerebrosidase in human fibroblast at 20 uM after 24 hrs by fluorescence assay. Summed up:
(§1)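 Wild-type human fibroblasts exposed to compound for 24 h (10, 20 or 50 μM, as listed) with 5 mM substrate. Cellular GCase activity then measured.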

Data set [19] has the same target. The data set can be described thus: Binding affinity to recombinant beta-glucocerebrosidase assessed as enzymatic activity at 50 uM after 20 mins by thermal stabilization assay relative to control.
Data set [20] shares this target. In words: Inhibition of beta-glucocerebrosidase in human fibroblast at 10 uM after 24 hrs by fluorescence assay. Summed up: as §1
The nature of data set [21]: Dissociation constant, pKa of the compound. Format: physicochemical.
For data set [22], the target named is T1, Lysosomal acid glucosylceramidase (Homo sapiens). The data set can be described thus: Inhibition of beta-glucocerebrosidase in human fibroblast at 50 uM after 24 hrs by fluorescence assay. Summed up:
as §1

A short description of data set [23]: Cytotoxicity against human fibroblast at 300 uM after 24 hrs by MTT assay. It counts as cell-based.
Data set [24] concerns Glucosylceramide synthase (Homo sapiens). In words: Inhibition of glucosylceramide synthase in human A549 cells at 250 uM after 35 mins by fluorescence-coupled HPLC analysis.

For the molecule `CCCCCCCCCCCCCCn1cc(CN[C@H]2[C@H](O)[C@@H](O)[C@H](O)[C@@H](O)[C@@H]2O)nn1`, the fold change (FC) in data set [1] turned out to be 13.8; in [2] it was 9.4; in data set [3], 5.91; in data set [10], 7.48; in data set [13] it was 7.86; in data set [14] it was 2.67. For the same molecule, the fold change (FC) in data set [16] was 13.2; in [17], 2.88; in data set [19], 2.82. Besides, the results for the IC50 in data set [4], in [7] and in data set [12] were 0.09 µM, 0.0891 µM and 0.1 µM, respectively. Further, the “Selectivity Index” value in data set [5] was 237. Besides, the inhibition result (in the data set with Prunus dulcis; in data set [8]; in the data set with Oryza sativa [9]; in the data set with Saccharomyces cerevisiae; in the data set on Oryza sativa [15]) was “inactive” throughout. The Ki in data set [6] was determined as 0.08 µM. The molecule also displayed a CC50 at 24 h in data set [11] of 19 µM. Besides, the inhibition entry in data set [18] is “Toxic”; in data set [20] it was 93%; in [22], “Toxic”. In addition, the pKa in data set [21] amounted to 7.7.
As to `CCCCCCCCCCn1cc(CCCN[C@H]2[C@H](O)[C@@H](O)[C@H](O)[C@@H](O)[C@@H]2O)nn1`, the results for the IC50 in data set [4], in [7] and in data set [12] were 3.5 µM, 3.47 µM and 1.2 µM, respectively. For the same molecule, the inhibition result (with Prunus dulcis; in data set [8]; in the data set with Oryza sativa [9]; in the data set with Saccharomyces cerevisiae; in the data set on Oryza sativa [15]) was “inactive” each time. Also, in data set [6], the affinity corresponds to a Ki of 7.6 µM. For the same molecule, the CC50 at 24 h in data set [11] was found to be 170 µM. This molecule displayed a pKa in data set [21] of 9.9. In data set [22], the inhibition is 20%.
As for `CCCCCCn1cc(CCCN[C@H]2[C@H](O)[C@@H](O)[C@H](O)[C@@H](O)[C@@H]2O)nn1`, in [23], the Activity result is given as “Non-toxic”. For the same molecule, the IC50 in data set [4] is 257 µM; in [7], 257 µM; in [12], 44.6 µM. In addition, the inhibition result (in the data set with Prunus dulcis; in [8]; in the data set on Oryza sativa [9]; with Saccharomyces cerevisiae; with Oryza sativa [15]) was “inactive” each time. Moreover, the values for the inhibition in data set [24] and in [22] were 30% and under 5%, respectively. This molecule registered a pKa in data set [21] of 10.4.
In the case of `CCCCCCCCCCCn1cc(CCN[C@H]2[C@H](O)[C@@H](O)[C@H](O)[C@@H](O)[C@@H]2O)nn1`, the fold change (FC) in data set [1] is 9.63; in [2], 5.3; in data set [3], 4.79; in [10], 6.7; in [13], 5.98; in [14], 2.5. Further, the fold change (FC) in [16] was 11.6; in data set [17], 2.55; in data set [19], 2.43. In data set [23], the Activity result is given as “Non-toxic”. Moreover, the values for the IC50 in data set [4], in [7] and in data set [12] were 25.4 µM, 25.7 µM and 4.9 µM, respectively. The inhibition entry (with Prunus dulcis; in data set [8]; in the data set with Oryza sativa [9]; with Saccharomyces cerevisiae; with Oryza sativa [15]) was “inactive” in each case. Moreover, affinity in data set [6] was put at a Ki of 20.2 µM. Further, the inhibition was found to be 30% in data set [24] and 50% in [22]. Besides, the pKa in data set [21] is 9.1.

By IC50 is commonly meant the midpoint of a concentration-inhibition curve. As a reminder, the inhibition is the percentage by which the read-out fell short of the control. As a reminder, the Ki is a measure of affinity in units of concentration, obtained from inhibition or displacement. Low values mean a stronger hold on the target, high ones a looser hold on the target. What is called CC50 is the concentration at which the toxic effect on the cells reaches its halfway point. A high value points to better tolerance by the cells. What is called pKa is the negative logarithm of the acid dissociation constant. A higher pKa goes with a weaker acid or stronger base.
